In ChEMBL document CHEMBL2062366, “Synthesis and biological evaluation of purpurealidin E-derived marine sponge metabolites: aplysamine-2, aplyzanzine A, and suberedamines A and B” (2012):
Values after ≈ are worked out from the molar mass of the structure shown. Active and inactive are the calls of the source. The rule behind the calls is not given here.

Tests used:
Assay type in all cases: functional
[1] = tested on: Mycobacterium tuberculosis; assay: Antimycobacterial activity against Mycobacterium tuberculosis H37Rv after 2 weeks by spot culture growth inhibition assay
Procedure, shortened: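 H37Rv grown as standing culture in 7H9 + 10% ADC + 0.05% Tween-80 to McFarland 1, checked for contamination on blood agar. Culture diluted to 10³ cfu/mL; 10 μL spotted onto 7H10 agar + 10% OADC with compound, 37 °C, 2 weeks. Controls: DMSO (negative), isoniazid (positive). MIC = lowest concentration with no growth.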

[2] = tested on: Staphylococcus epidermidis; assay: Antibacterial activity against Staphylococcus epidermidis NCTC 11047 after 24 hrs; settings: NCTC 11047, 24 h
Procedure, shortened: (§1)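 Agar dilution in Isosensitest agar at final compound levels of 128–1 μg/mL, from 10 mg/mL DMSO stocks. Solvent-only control plates covered the same DMSO range. Strains were pre-grown overnight on Columbia agar at 37 °C and multipoint-inoculated at 10 000 cfu/spot. Plates were read after 24 h at 37 °C. MIC was taken as the lowest concentration giving no visible growth, with tests repeated on a separate occasion.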

Staphylococcus aureus [3] = assay: Antibacterial activity against methicillin-resistant Staphylococcus aureus NCTC 11939 after 24 hrs; settings: NCTC 11939, 24 h
Procedure, shortened: (§2)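 Agar dilution on Isosensitest agar with final 128−1 μg/mL compound from DMSO solution; DMSO-only control plates. Strains pre-grown overnight on Columbia agar at 37 °C, suspended in sterile water, diluted to give 10 000 cfu per spot. Incubated 37 °C, 24 h. MIC = lowest concentration completely inhibiting visible growth; repeated on a separate occasion.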

Enterococcus faecium = assay: Antibacterial activity against Enterococcus faecium NCTC 7171 after 24 hrs; settings: NCTC 7171, 24 h; procedure, shortened: as §1
Enterococcus faecalis = assay: Antibacterial activity against Enterococcus faecalis NCTC 775 after 24 hrs; settings: NCTC 775, 24 h; procedure, shortened: as §1
Staphylococcus aureus [4] = assay: Antibacterial activity against Staphylococcus aureus NCTC 6571 after 24 hrs; settings: NCTC 6571, 24 h; procedure, shortened: as §2
Bacillus subtilis = assay: Antibacterial activity against Bacillus subtilis NCTC 9372 after 24 hrs; settings: NCTC 9372, 24 h; procedure, shortened: as §1
Listeria monocytogenes = assay: Antibacterial activity against Listeria monocytogenes NCTC 11994 after 24 hrs; settings: NCTC 11994, 24 h; procedure, shortened: as §1
Streptococcus pyogenes = assay: Antibacterial activity against Streptococcus pyogenes NCTC 8306 after 24 hrs; settings: NCTC 8306, 24 h; procedure, shortened: as §1
K562 = assay: Growth inhibition of human K562 cells after 48 hrs by sulforhodamine B assay; settings: K562, 48 h, pooled result: one value given for 6 cell lines, strains, targets or settings
Procedure, shortened: (§3)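 Run at the NCI Developmental Therapeutics Program under the standard DTP NCI60 protocol. Total cell protein was measured by sulforhodamine B staining at time 0 and after 48 h exposure. GI50, the concentration giving a 50% reduction of growth, was estimated from dose–response curves.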

Escherichia coli = assay: Antibacterial activity against Escherichia coli NCTC 10418 after 24 hrs; settings: NCTC 10418, 24 h; procedure, shortened: as §1
Nakaseomyces glabratus = assay: Antifungal activity against Candida glabrata NCPF 9725 after 24 hrs; settings: NCPF 9725, 24 h; procedure, shortened: as §1
Candida albicans = assay: Antifungal activity against Candida albicans ATCC 90028 after 24 hrs; settings: ATCC 90028, 24 h; procedure, shortened: as §1
[5] = Growth inhibition of human NCI60 cells after 48 hrs by sulforhodamine B assay; settings: NCI60, 48 h; procedure, shortened: as §3

**Q.** With `COc1ccc(C/C(=N\O)C(=O)NCCc2cc(Br)c(OCCCN(C)C)c(Br)c2)cc1Br` as the molecule, how does the MIC ([1]; 336 h) read?
**A.** Its MIC is 25 µg/mL (≈ 38.4 µM).

**Q.** And the MIC [2]?
**A.** Its MIC is 64 µg/mL (≈ 98.4 µM).

**Q.** And the MIC (Staphylococcus aureus [3])?
**A.** Its MIC is 64 µg/mL (≈ 98.4 µM).

**Q.** And the MIC (Enterococcus faecium)?
**A.** Its MIC is 64 µg/mL (≈ 98.4 µM).

**Q.** What about the MIC (Enterococcus faecalis) of the same molecule?
**A.** Its MIC is 64 µg/mL (≈ 98.4 µM).

**Q.** What about the MIC (Staphylococcus aureus [4]) of the same molecule?
**A.** The MIC was 32 µg/mL (≈ 49.2 µM).

**Q.** And the MIC (Bacillus subtilis)?
**A.** Its MIC is 32 µg/mL (≈ 49.2 µM).

**Q.** What about the MIC (Listeria monocytogenes) of the same molecule?
**A.** Its MIC is 64 µg/mL (≈ 98.4 µM).

**Q.** What about the MIC (Streptococcus pyogenes) of the same molecule?
**A.** Its MIC is 32 µg/mL (≈ 49.2 µM).

**Q.** Which results are given for `CN[C@@H](Cc1cc(Br)c(OC)c(Br)c1)C(=O)NCCc1cc(Br)c(OCCCN(C)C)c(Br)c1`?
**A.** GI50 (K562; read-out: GI50): 2.17 µM; GI50 (K562; read-out: pGI50 (converted)): 4.79 µM

**Q.** With `CN(C)CCCOc1c(Br)cc(CCN)cc1Br` as the molecule, how does the MIC [1] read?
**A.** The MIC was “inactive”.

**Q.** Which MIC ([1]; 336 h) does the source give for `CNC(Cc1cc(Br)c(OC)c(Br)c1)C(=O)NCCCOc1c(Br)cc(CCN(C)C)cc1Br.Cl` (centres undefined) [ANOMOIAN A] here?
**A.** The MIC was 25 µg/mL.

**Q.** And the MIC [2]?
**A.** Its MIC is 64 µg/mL.

**Q.** And the MIC (Staphylococcus aureus [3])?
**A.** The MIC was 64 µg/mL.

**Q.** What about the MIC (Enterococcus faecium) of the same molecule?
**A.** Its MIC is 64 µg/mL.

**Q.** What about the MIC (Staphylococcus aureus [4]) of the same molecule?
**A.** The MIC was 64 µg/mL.

**Q.** What about the MIC (Escherichia coli) of the same molecule?
**A.** Its MIC is 64 µg/mL.

**Q.** And the MIC (Bacillus subtilis)?
**A.** Its MIC is 32 µg/mL.

**Q.** What about the MIC (Listeria monocytogenes) of the same molecule?
**A.** Its MIC is 64 µg/mL.

**Q.** What about the MIC (Streptococcus pyogenes) of the same molecule?
**A.** Its MIC is 64 µg/mL.

**Q.** Which MIC (Nakaseomyces glabratus) does the source give for `COc1c(Br)cc(C[C@@H](C(=O)NCCc2cc(Br)c(OCCCN(C)C)c(Br)c2)N(C)C)cc1Br` [APLYZANZINE A] here?
**A.** The MIC was 64 µg/mL (≈ 86.1 µM).

**Q.** What about the MIC ([1]; 336 h) of the same molecule?
**A.** The MIC was 25 µg/mL (≈ 33.6 µM).

**Q.** What about the MIC [2] of the same molecule?
**A.** The MIC was 16 µg/mL (≈ 21.5 µM).

**Q.** And the MIC (Staphylococcus aureus [3])?
**A.** The MIC was 32 µg/mL (≈ 43.1 µM).

**Q.** And the MIC (Enterococcus faecium)?
**A.** The MIC was 32 µg/mL (≈ 43.1 µM).

**Q.** And the MIC (Enterococcus faecalis)?
**A.** The MIC was 32 µg/mL (≈ 43.1 µM).

**Q.** And the MIC (Staphylococcus aureus [4])?
**A.** Its MIC is 32 µg/mL (≈ 43.1 µM).

**Q.** What about the MIC (Escherichia coli) of the same molecule?
**A.** The MIC was 32 µg/mL (≈ 43.1 µM).

**Q.** And the MIC (Bacillus subtilis)?
**A.** Its MIC is 16 µg/mL (≈ 21.5 µM).

**Q.** And the MIC (Candida albicans)?
**A.** Its MIC is 64 µg/mL (≈ 86.1 µM).

**Q.** And the MIC (Listeria monocytogenes)?
**A.** Its MIC is 32 µg/mL (≈ 43.1 µM).

**Q.** And the MIC (Streptococcus pyogenes)?
**A.** Its MIC is 16 µg/mL (≈ 21.5 µM).

**Q.** Which results are given for `COc1ccc(C[C@H](N)C(=O)NCCc2cc(Br)c(OCCCN(C)C)c(Br)c2)cc1Br` [SUBEREDAMINE A]?
**A.** MIC ([1]; 336 h): 50 µg/mL (≈ 78.6 µM); MIC [2]: 64 µg/mL (≈ 101 µM); MIC (Bacillus subtilis): 64 µg/mL (≈ 101 µM)

**Q.** What does the source list for `CN[C@@H](Cc1ccc(OC)c(Br)c1)C(=O)NCCc1cc(Br)c(OCCCN(C)C)c(Br)c1` [SUBEREDAMINE B]?
**A.** MIC ([1]; 336 h): 40 µg/mL (≈ 61.5 µM); GI50 ([5]; read-out: GI50): 5.47 µM; GI50 ([5]; read-out: pGI50 (converted)): 4.79 µM
